This is an account of results in ChEMBL document CHEMBL2010757, “Cholinestrase inhibitory effects of geranylated flavonoids from Paulownia tomentosa fruits” (Bioorg Med Chem, 2012).

The target in assay [1] is T1, Acetylcholinesterase (Homo sapiens, UniProt P22303). Description: Inhibition of human erythrocyte AChE assessed as acetylthiocholine iodide hydrolysis after 10 mins preincubation by spectrophotometry. Put shortly:
(§1)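 Human erythrocyte AChE (0.25 U/mL) with sample in 100 mM sodium phosphate pH 8.0, 10 min room temperature preincubation; started with DTNB (3.3 mM) and acetylthiocholine iodide (1 mM). Thiolate formation read at 412 nm, triplicate. IC50 as concentration for 50% inhibition; mode by Lineweaver–Burk plots over rising substrate and inhibitor, Ki by Dixon plot.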

The target of assay [2] is T2, Butyrylcholinesterase (Equus caballus, UniProt Q9N1N9). The experiment in a line: Mixed type inhibition of equine BChE using butyrylthiocholine iodide as substrate by Lineweaver-Burk double-reciprocal-plot and dixon plot analysis. Put shortly:
(§2)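 Equine serum BChE (0.05 U/mL) mixed with sample in 100 mM sodium phosphate pH 8.0, held 10 min at room temperature; started with DTNB (3.3 mM) and butyrylthiocholine iodide (1 mM). 5-Thio-2-nitrobenzoate read at 412 nm, triplicate. IC50 as concentration giving 50% inhibition; kinetics by Lineweaver–Burk plots at rising substrate and inhibitor levels, Ki from Dixon plot.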

In assay [3] the target is T1, Acetylcholinesterase. Description: Reversible inhibition of human erythrocyte AChE using assessed as acetylthiocholine iodide hydrolysis by spectrophotometry. The note with it: TDE = time-dependent effect. An outline of the steps:
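hAChE (0.25 U/mL) with 1 mM acetylthiocholine in 100 mM sodium phosphate pH 8.0 at 37 °C, read continuously by spectrophotometer for 300 s. Reversibility from initial velocity versus enzyme amount at several inhibitor levels. Enzyme preincubated with inhibitor 0–60 min in 10 min steps; residual velocity (v/v0) followed; progress curves at one inhibitor level fitted by nonlinear regression.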

In assay [4] the target is T1, Acetylcholinesterase. The experiment in a line: Mixed type inhibition of human erythrocyte AChE using acetylthiocholine iodide as substrate by Lineweaver-Burk double-reciprocal-plot and dixon plot analysis. An outline of the steps:
as §1

Assay [5] has as its target T2, Butyrylcholinesterase. The experiment in a line: Inhibition of equine BChE assessed as butyrylthiocholine iodide hydrolysis after 10 mins preincubation by spectrophotometry. Put shortly: as §2
Assay [6] addresses T1, Acetylcholinesterase. Description: Ratio of eriodictyol IC50 to compound IC50 for human erythrocyte AChE.
In assay [7] the target is T1, Acetylcholinesterase. Description: Binding affinity to human erythrocyte AChE assessed as fluorescence quenching by microplate reader. An outline of the steps:
(§3)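 hAChE at 5 U/mL in 100 mM sodium phosphate pH 8.0 titrated with successive inhibitor additions. Excitation 276 nm, emission 300–400 nm, slits 2.0 nm, at 18 and 37 °C; triplicate means. Affinity constant KA and n from log[(F0−F)/F] = logKA + n log[Q] for static quenching.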

In assay [8] the target is T1, Acetylcholinesterase. The experiment in a line: Binding affinity to human erythrocyte AChE. An outline of the steps: as §3

T1 sequence (P22303 whole entry): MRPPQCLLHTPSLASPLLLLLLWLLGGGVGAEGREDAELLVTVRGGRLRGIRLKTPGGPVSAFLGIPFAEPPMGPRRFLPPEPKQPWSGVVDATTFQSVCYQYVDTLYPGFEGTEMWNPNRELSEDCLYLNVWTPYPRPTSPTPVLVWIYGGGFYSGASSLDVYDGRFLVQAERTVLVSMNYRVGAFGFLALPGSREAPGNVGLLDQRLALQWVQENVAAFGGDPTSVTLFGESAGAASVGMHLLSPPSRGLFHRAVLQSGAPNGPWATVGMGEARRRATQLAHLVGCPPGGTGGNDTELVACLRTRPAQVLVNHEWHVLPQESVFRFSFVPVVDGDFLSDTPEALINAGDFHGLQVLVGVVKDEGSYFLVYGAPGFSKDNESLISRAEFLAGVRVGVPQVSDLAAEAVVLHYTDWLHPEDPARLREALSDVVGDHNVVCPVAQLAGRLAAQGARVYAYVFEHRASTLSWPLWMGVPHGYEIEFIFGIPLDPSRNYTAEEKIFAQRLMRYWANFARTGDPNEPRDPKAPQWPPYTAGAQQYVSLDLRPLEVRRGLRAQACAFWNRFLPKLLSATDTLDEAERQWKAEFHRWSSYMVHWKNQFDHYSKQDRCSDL
T2 sequence (Q9N1N9 whole entry): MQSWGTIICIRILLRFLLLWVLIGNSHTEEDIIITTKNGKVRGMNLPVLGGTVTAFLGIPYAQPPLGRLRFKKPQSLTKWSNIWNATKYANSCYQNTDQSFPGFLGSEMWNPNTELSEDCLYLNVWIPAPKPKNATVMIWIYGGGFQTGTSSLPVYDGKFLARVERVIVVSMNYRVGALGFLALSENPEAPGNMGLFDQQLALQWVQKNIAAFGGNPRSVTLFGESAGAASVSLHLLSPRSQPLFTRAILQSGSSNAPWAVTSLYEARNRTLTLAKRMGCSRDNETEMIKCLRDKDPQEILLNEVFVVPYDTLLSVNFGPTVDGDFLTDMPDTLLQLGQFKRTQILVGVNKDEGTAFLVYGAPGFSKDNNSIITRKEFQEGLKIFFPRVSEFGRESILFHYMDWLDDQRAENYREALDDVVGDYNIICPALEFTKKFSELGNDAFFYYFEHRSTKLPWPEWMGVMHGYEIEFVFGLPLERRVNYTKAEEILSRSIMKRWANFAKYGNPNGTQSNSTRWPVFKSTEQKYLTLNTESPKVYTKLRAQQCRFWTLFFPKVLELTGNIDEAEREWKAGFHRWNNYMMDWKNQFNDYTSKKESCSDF

Take `CC(C)=CCC/C(C)=C/Cc1c(O)cc2c(c1O)C(=O)C[C@@H](c1ccc(O)c(O)c1)O2` [NYMPHAEOL A]: the IC50 amounted to 7.2 µM on Acetylcholinesterase [1] and 1.4 µM at Butyrylcholinesterase [5]. Moreover, the inhibition entry on Acetylcholinesterase [1] is “Dose-dependent effect”; at Acetylcholinesterase [3], “tde”. The Ki at Butyrylcholinesterase [2] came to 1.2 µM; at Acetylcholinesterase [4] it was 8.4 µM. Further, the Ratio IC50 on Acetylcholinesterase [6] is 200. The KSV at Acetylcholinesterase [7] turned out to be 0.0577 ×10⁵ L/M. On Acetylcholinesterase [8], this molecule had a Ka of 5.49 ×10³ L/M.

With `CC(C)=CCC/C(C)=C/Cc1c(O)cc2c(c1O)C(=O)C[C@@H](c1ccc(O)cc1)O2` [BONANNIONE A], the IC50 on Acetylcholinesterase [1] came to 91.5 µM; on Butyrylcholinesterase [5], 20.6 µM. The results for the inhibition entry on Acetylcholinesterase [1] and on Acetylcholinesterase [3] were “Dose-dependent effect” and “tde”, respectively. The values for the Ki on Butyrylcholinesterase [2] and on Acetylcholinesterase [4] were 22.2 µM and 120 µM, respectively.

On to `CNC(=O)Oc1ccc2c(c1)[C@]1(C)CCN(C)[C@@H]1N2C` [PHYSOSTIGMINE], for which, on Butyrylcholinesterase [5], the IC50 came to 3.7 µM.

On to `COc1c(O)cc(C2Oc3cc(O)c(C/C=C(\C)CCC=C(C)C)c(O)c3C(=O)[C@@H]2O)cc1O` (some centres not stated), for which the results for the 50% inhibitory concentration (IC50) on Acetylcholinesterase [1] and at Butyrylcholinesterase [5] were 15.6 µM and 3.8 µM, respectively. Besides, the inhibition result on Acetylcholinesterase [1] is “Dose-dependent effect”; at Acetylcholinesterase [3], “tde”. The Ki turned out to be 4.5 µM at Butyrylcholinesterase [2] and 16.9 µM at Acetylcholinesterase [4]. Also, the KSV at Acetylcholinesterase [7] came to 0.0369 ×10⁵ L/M. At Acetylcholinesterase [8], the Ka came out at 4.54 ×10³ L/M.

As to `COc1cc(C2CC(=O)c3c(cc(O)c(C/C=C(\C)CCC=C(C)C)c3O)O2)cc(OC)c1O` (configuration not stated), the IC50 on Acetylcholinesterase [1] stood at 316 µM; at Butyrylcholinesterase [5] it was 80 µM. The molecule further displayed a Ki at Butyrylcholinesterase [2] of 75.2 µM.

On to `COc1c(O)cc(C2CC(=O)c3c(cc(O)c(C/C=C(\C)CCC=C(C)C)c3O)O2)cc1O` (configuration not stated), for which the IC50 is 22.9 µM at Acetylcholinesterase [1] and 6.4 µM at Butyrylcholinesterase [5]. Moreover, the inhibition entry was “Dose-dependent effect” on Acetylcholinesterase [1] and “tde” at Acetylcholinesterase [3]. For the same molecule, the inhibition constant Ki was determined as 7.6 µM on Butyrylcholinesterase [2] and 30.1 µM at Acetylcholinesterase [4].

Regarding `O=C1C[C@@H](c2ccc(O)cc2)Oc2cc(O)cc(O)c21` [NARINGENIN], the concentration for half-maximal inhibition (IC50) on Acetylcholinesterase [1] worked out at 2040 µM; on Butyrylcholinesterase [5] it was 1490 µM.

As to `COc1cc([C@@H]2CC(=O)c3c(cc(O)c(C/C=C(\C)CCC=C(C)C)c3O)O2)ccc1O`, the half-maximal inhibitory concentration (IC50) stood at 109 µM on Acetylcholinesterase [1] and 24.5 µM on Butyrylcholinesterase [5]. The inhibition result on Acetylcholinesterase [1] was “Dose-dependent effect”; at Acetylcholinesterase [3], “tde”. Further, the results for the inhibition constant Ki at Butyrylcholinesterase [2] and at Acetylcholinesterase [4] were 23.6 µM and 150 µM, respectively.

For the molecule `COc1ccc([C@@H]2CC(=O)c3c(O)cc(O)cc3O2)cc1O` [HESPERETIN], the concentration for half-maximal inhibition (IC50) stood at 2480 µM at Acetylcholinesterase [1] and 1770 µM at Butyrylcholinesterase [5].

Regarding `COc1ccc([C@H]2Oc3cc(O)c(C/C=C(\C)CCC=C(C)C)c(O)c3C(=O)[C@@H]2O)cc1O`, the IC50 was 31.9 µM on Acetylcholinesterase [1] and 12.7 µM on Butyrylcholinesterase [5]. Further, the values for the inhibition entry at Acetylcholinesterase [1] and on Acetylcholinesterase [3] were “Dose-dependent effect” and “tde”, respectively. Further, the Ki was 18.7 µM on Butyrylcholinesterase [2] and 34.3 µM at Acetylcholinesterase [4]. The KSV on Acetylcholinesterase [7] stood at 0.0285 ×10⁵ L/M. This molecule gave a Ka at Acetylcholinesterase [8] of 2.7 ×10³ L/M.

In the case of `COc1ccc([C@@H]2CC(=O)c3c(cc(O)c(C/C=C(\C)CCC=C(C)C)c3O)O2)cc1O`, the IC50 at Acetylcholinesterase [1] came out at 92.4 µM; at Butyrylcholinesterase [5] it was 25.6 µM. Moreover, the inhibition entry at Acetylcholinesterase [1] is “Dose-dependent effect”; at Acetylcholinesterase [3], “tde”. The values for the Ki at Butyrylcholinesterase [2] and at Acetylcholinesterase [4] were 23.5 µM and 94.5 µM, respectively. Also, the KSV at Acetylcholinesterase [7] came out at 0.0103 ×10⁵ L/M. Moreover, the Ka at Acetylcholinesterase [8] amounted to 0.924 ×10³ L/M.

For the molecule `O=C1C[C@@H](c2ccc(O)c(O)c2)Oc2cc(O)cc(O)c21` [ERIODICTYOL], the IC50 is 1660 µM on Acetylcholinesterase [1] and 1120 µM at Butyrylcholinesterase [5].

As for `COc1cc([C@H]2Oc3cc(O)c(C/C=C(\C)CCC=C(C)C)c(O)c3C(=O)[C@@H]2O)ccc1O`, the concentration for half-maximal inhibition (IC50) was determined as 48.5 µM at Acetylcholinesterase [1] and 11.2 µM on Butyrylcholinesterase [5]. The inhibition result at Acetylcholinesterase [1] is “Dose-dependent effect”; on Acetylcholinesterase [3] it was “tde”. Also, the Ki on Butyrylcholinesterase [2] amounted to 18.2 µM; at Acetylcholinesterase [4] it was 68.2 µM.
